pKi: −log10 of the molar value. ≈ marks a conversion by molar mass, not a printed value.
Experiments:
[1] = target: T1, C-X-C chemokine receptor type 3 (Homo sapiens, UniProt P49682); test: Antagonist activity at human CXCR3 expressed in CHO cells by [35S]GTP-gamma-S binding assay; assay type: functional, cell-based
T1 sequence (P49682 whole entry): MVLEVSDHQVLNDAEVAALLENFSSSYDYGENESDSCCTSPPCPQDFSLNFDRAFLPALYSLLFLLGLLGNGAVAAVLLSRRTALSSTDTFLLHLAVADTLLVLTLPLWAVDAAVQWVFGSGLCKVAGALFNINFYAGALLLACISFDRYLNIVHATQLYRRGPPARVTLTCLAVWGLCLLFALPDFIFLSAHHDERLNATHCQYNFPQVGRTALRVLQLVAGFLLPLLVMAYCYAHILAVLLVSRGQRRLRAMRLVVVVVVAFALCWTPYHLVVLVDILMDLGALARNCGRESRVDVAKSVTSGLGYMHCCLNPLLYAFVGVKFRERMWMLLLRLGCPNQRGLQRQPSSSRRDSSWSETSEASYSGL

[2] = target: T2, C-X-C chemokine receptor type 3 (Homo sapiens) (UniProt P49682); test: Antagonist activity at human CXCR3 expressed in CHO cells by [35S]GTP-gamma-S binding assay at 10 uM; assay type: functional, cell-based
T2 sequence (whole entry): T1 sequence (P49682 whole entry)

[3] = Aqueous solubility at pH 6.5; assay type: physicochemical
[4] = Clearance in mouse liver microsomes at 0.5 uM; assay type: ADME, Microsome
Method in brief: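 Clearance determined in mouse liver microsomes with compound at 0.5 µM.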

[5] = Distribution coefficient, log D of the compound; assay type: physicochemical; settings: octanol/water
[6] = Clearance in mouse at 1 mg/kg, iv; assay type: ADME, organism-based; parameters: dose 1 mg/kg, route intravenous; settings: in vivo
Method in brief: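 Mice given 1 mg/kg intravenously; clearance determined.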

Cytochrome P450 2D6 = Cytochrome P450 2D6 (Homo sapiens, UniProt P10635); test: Inhibition at human CYP2D6; assay type: ADME
Chain of Cytochrome P450 2D6 (P10635 whole entry): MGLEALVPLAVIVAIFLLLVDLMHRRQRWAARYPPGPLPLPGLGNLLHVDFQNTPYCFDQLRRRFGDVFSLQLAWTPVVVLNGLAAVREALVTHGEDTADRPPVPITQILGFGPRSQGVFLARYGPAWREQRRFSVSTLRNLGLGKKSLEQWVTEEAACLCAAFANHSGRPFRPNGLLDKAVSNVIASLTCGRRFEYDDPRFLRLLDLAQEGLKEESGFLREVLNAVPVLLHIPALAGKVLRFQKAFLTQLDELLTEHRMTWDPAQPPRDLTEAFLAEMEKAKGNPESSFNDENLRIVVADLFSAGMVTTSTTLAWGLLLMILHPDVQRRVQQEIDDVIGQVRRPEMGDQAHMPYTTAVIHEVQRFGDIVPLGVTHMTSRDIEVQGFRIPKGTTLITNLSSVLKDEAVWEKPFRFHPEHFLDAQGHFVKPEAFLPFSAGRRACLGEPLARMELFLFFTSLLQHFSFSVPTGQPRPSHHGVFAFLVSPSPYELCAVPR

[7] = target: T3, C-X-C chemokine receptor type 3 (Mus musculus, UniProt O88410); test: Antagonist activity at mouse CXCR3 by [35S]GTP-gamma-S binding assay; assay type: functional
T3 sequence (O88410 whole entry): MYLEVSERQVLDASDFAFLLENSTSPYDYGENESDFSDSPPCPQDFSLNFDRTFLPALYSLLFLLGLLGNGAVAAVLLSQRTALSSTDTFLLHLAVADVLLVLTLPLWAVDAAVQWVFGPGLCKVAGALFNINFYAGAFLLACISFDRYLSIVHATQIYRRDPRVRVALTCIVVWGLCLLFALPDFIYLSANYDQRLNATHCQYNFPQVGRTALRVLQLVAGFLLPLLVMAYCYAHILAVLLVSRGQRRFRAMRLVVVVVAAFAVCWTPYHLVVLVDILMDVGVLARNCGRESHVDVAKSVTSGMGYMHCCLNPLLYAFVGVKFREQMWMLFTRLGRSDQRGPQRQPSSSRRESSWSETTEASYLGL

Row | SMILES | pKi [1] | also measured
1 | CC1(C)C2CC=C(CCN3CCC(NC(=O)Nc4ccc5ccccc5c4)CC3)C1C2 (stereo not given) | 6.54 | –
2 | CC1(C)[C@H]2CC=C(CN3CCC(NC(=O)Nc4ccc(OC(F)(F)F)cc4)CC3)[C@@H]1C2 | 6.76 | –
3 | CC1(C)[C@H]2CC=C(CN3CCC(NC(=O)Nc4ccc(-c5ccccc5Cl)s4)CC3)[C@@H]1C2 | 7.34 | –
4 | N#Cc1ccc(NC(=O)NC2CCN(C/C3=C/CCCCCC3)CC2)cc1 | – | Intrinsic activity [2]: < 50%
5 | CC1(C)[C@H]2CC=C(CN3CCC(NC(=O)Nc4cc(C(F)(F)F)ccc4F)CC3)[C@@H]1C2 | 6.64 | –
6 | O=C(Nc1cc(Cl)nc(Cl)c1)NC1CCN(C/C2=C/CCCCCC2)CC1 | 5.47 | –
7 | CC1(C)[C@H]2CC=C(CN3CCC(NC(=O)Nc4ccc(-c5ccccc5)s4)CC3)[C@@H]1C2 | 6.72 | –
8 | CC1(C)[C@H]2CC=C(CN3CCC(NC(=O)Nc4cc(F)cc(OC5CCOC5)c4)CC3)[C@@H]1C2 (stereo not given in full) | 7.08 | solubility [3]: 874 µg/mL (≈ 1910 µM); microsomal CLint at 0.5 µM [4]: 97 µL/min/mg; logD [5]: 3
9 | CC1(C)[C@H]2CC=C(CN3CCC(NC(=O)Nc4cncc(-c5cccs5)c4)CC3)[C@@H]1C2 | 7.15 | solubility [3]: 4 µg/mL (≈ 9.16 µM); microsomal CLint at 0.5 µM [4]: 324 µL/min/mg; logD [5]: 3.47; clearance [6]: 112 mL/min/kg
10 | O=C(Nc1cccc(C(F)(F)F)c1)NC1CCN(C/C2=C/CCCCCC2)CC1 | 7.06 | –
11 | O=C(Nc1ccc2ccccc2c1)NC1CCN(C/C2=C/CCCCCC2)CC1 | 6.96 | pKi (Cytochrome P450 2D6): 6.22; solubility [3]: 1 µg/mL (≈ 2.55 µM); logD [5]: 4.95; pKi [7]: 6.40
12 | O=C(Nc1cc(C(F)(F)F)cc(C(F)(F)F)c1)NC1CCN(C/C2=C/CCCCCC2)CC1 | 7.44 | –
13 | CC1(C)[C@H]2CC=C(CN3CCC(NC(=O)Nc4cccc(OC5CCOC5)c4)CC3)[C@@H]1C2 (stereo not given in full) | 6.85 | solubility [3]: 927 µg/mL (≈ 2110 µM); microsomal CLint at 0.5 µM [4]: 287 µL/min/mg; logD [5]: 3.87; clearance [6]: 222 mL/min/kg
14 | CC1(C)[C@H]2CC=C(CN3CCC(NC(=O)Nc4cccc(C(=O)O)c4)CC3)[C@@H]1C2 | – | Intrinsic activity [2]: < 50%
15 | CC1(C)[C@H]2CC=C(C[N+]3(C)CCC(NC(=O)Nc4cc(F)cc(C(F)(F)F)c4)CC3)[C@@H]1C2.[I-] (stereo not given in full) | 7.55 | solubility [3]: 55 µg/mL; microsomal CLint at 0.5 µM [4]: 66 µL/min/mg; logD [5]: 2.35; clearance [6]: 34.5 mL/min/kg
16 | O=C(Nc1cccc(OC(F)(F)F)c1)NC1CCN(C/C2=C/CCCCCC2)CC1 | 6.98 | –
17 | COc1cccc(-c2ccc(NC(=O)NC3CCN(CC4=CC[C@H]5C[C@@H]4C5(C)C)CC3)s2)c1 | 7.54 | –
18 | O=C(Nc1ccc2ccccc2c1)NC1CCN(CCCc2ccccc2)CC1 | 5.66 | –

Row | SMILES | pKi [1] | also measured
19 | COc1cccc(NC(=O)NC2CCN(CC3=CC[C@H]4C[C@@H]3C4(C)C)CC2)c1 | 6.37 | –
20 | O=C(Nc1ccsc1)NC1CCN(C/C2=C/CCCCCC2)CC1 | – | Intrinsic activity [2]: < 50%
21 | O=C(Nc1ccc2ccccc2c1)NC1CCN(CCc2ccccc2)CC1 | 5.89 | –
22 | O=C(Nc1ccc(Oc2ccccc2)cc1)NC1CCN(C/C2=C/CCCCCC2)CC1 | 6.51 | –
23 | CC1(C)[C@H]2CC=C(CN3CCC(NC(=O)Nc4cncc(-c5ccsc5)c4)CC3)[C@@H]1C2 | 6.97 | –
24 | CC1(C)[C@H]2CC=C(CN3CCC(NC(=O)Nc4ccc(F)c(C(F)(F)F)c4)CC3)[C@@H]1C2 | 7.09 | –
25 | CC1(C)[C@H]2CC=C(CN3CCC(NC(=O)Nc4ccccc4)CC3)[C@@H]1C2 | 5.70 | –
26 | CC1(C)[C@H]2CC=C(CN3CCC(NC(=O)Nc4cccc(OC5CCOCC5)c4)CC3)[C@@H]1C2 | 6.72 | –
27 | O=C(Nc1cc(F)cc(C(F)(F)F)c1)NC1CCN(C/C2=C/CCCCCC2)CC1 | 7.33 | –
28 | CC(=O)c1cccc(NC(=O)NC2CCN(C/C3=C/CCCCCC3)CC2)c1 | 6.20 | –
29 | O=C(Nc1ccc2ccccc2c1)NC1CCN(CC23C=CC(CC2)C3)CC1 (stereo not given) | – | Intrinsic activity [2]: < 50%
30 | CC1(C)[C@H]2CC=C(CN3CCC(NC(=O)Nc4cccc(CN5CCOCC5)c4)CC3)[C@@H]1C2 | – | Intrinsic activity [2]: < 50%
31 | CC(C)(C)c1ccc(NC(=O)NC2CCN(C/C3=C/CCCCCC3)CC2)cc1 | 5.98 | –
32 | O=C(Nc1cccc2ccccc12)NC1CCN(C/C2=C/CCCCCC2)CC1 | – | Intrinsic activity [2]: < 50%
33 | N#Cc1cccc(NC(=O)NC2CCN(C/C3=C/CCCCCC3)CC2)c1 | – | Intrinsic activity [2]: < 50%
34 | CC1(C)[C@H]2CC=C(CN3CCC(NC(=O)Nc4ccc(-c5ccc(C(F)(F)F)cc5)s4)CC3)[C@@H]1C2 | 7.41 | –
35 | CC1(C)[C@H]2CC=C(CN3CCC(NC(=O)Nc4cccc(CO)c4)CC3)[C@@H]1C2 | – | Intrinsic activity [2]: < 50%

Second part, led by results:

Row | pKi [1] | SMILES | also measured
36 | 7.14 | CC1(C)[C@H]2CC=C(CN3CCC(NC(=O)Nc4cc(C(F)(F)F)cc(C(F)(F)F)c4)CC3)[C@@H]1C2 | –
37 | 7.80 | CC1(C)[C@H]2CC=C(CN3CCC(NC(=O)Nc4cc(F)cc(C(F)(F)F)c4)CC3)[C@@H]1C2 | –
38 | 6.77 | CC1(C)[C@H]2CC=C(CN3CCC(NC(=O)Nc4cncc(Br)c4)CC3)[C@@H]1C2 | –
39 | 6.77 | CC1(C)[C@H]2CC=C(CN3CCC(NC(=O)Nc4cc(F)cc(F)c4)CC3)[C@@H]1C2 | –
40 | 6.42 | COC(=O)c1cccc(NC(=O)NC2CCN(CC3=CC[C@H]4C[C@@H]3C4(C)C)CC2)c1 | –
41 | 6.18 | COC(=O)c1cccc(NC(=O)NC2CCN(C/C3=C/CCCCCC3)CC2)c1 | –
42 | 7.51 | CC1(C)[C@H]2CC=C(CN3CCC(NC(=O)Nc4cccc(OC(F)(F)F)c4)CC3)[C@@H]1C2 | –
43 | 6.70 | O=C(Nc1cccc(Cl)c1)NC1CCN(C/C2=C/CCCCCC2)CC1 | –
44 | 6.59 | CC(=O)c1cccc(NC(=O)NC2CCN(CC3=CC[C@H]4C[C@@H]3C4(C)C)CC2)c1 | –
45 | 6.97 | O=C(Nc1ccc(-c2ccccc2)s1)NC1CCN(C/C2=C/CCCCCC2)CC1 | –
46 | 7.39 | O=C(Nc1cc(Cl)cc(Cl)c1)NC1CCN(C/C2=C/CCCCCC2)CC1 | –

Reference: ChEMBL document CHEMBL1143784, “Identification and structure-activity relationships of 1-aryl-3-piperidin-4-yl-urea derivatives as CXCR3 receptor antagonists” (Bioorg Med Chem Lett, 2007)
